According to ChEMBL document CHEMBL1782036, “Atovaquone derivatives as potent cytotoxic and apoptosis inducing agents” (Bioorg Med Chem Lett, 2009):
Blank lines part the entries; values can stand above or below the compound they belong to.

Assays:
DU-145 [1] = assay: Growth inhibition of human DU145 cells after 72 hrs by MTT assay; type: functional, cell-based; settings: DU-145, 72 h
In short: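 Du145 human prostate carcinoma cells were screened by MTT cell-growth inhibition assay. IC50 values are means of three experiments.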

IMR-90 = assay: Antiproliferative activity against human IMR90 cells after 72 hrs by MTT assay; type: cell-based; settings: IMR-90, 72 h
A549 = assay: Antiproliferative activity against human A549 cells after 72 hrs by MTT assay; type: functional, cell-based; settings: A549, 72 h
HeLa = assay: Antiproliferative activity against human HeLa cells after 72 hrs by MTT assay; type: functional, cell-based
HepG2 = assay: Antiproliferative activity against human HepG2 cells after 72 hrs by MTT assay; type: functional, cell-based; settings: HepG2, 72 h
HT-1080 = assay: Antiproliferative activity against human HT1080 cells after 72 hrs by MTT assay; type: functional, cell-based; settings: HT-1080, 72 h
HT-29 = assay: Antiproliferative activity against human HT-29 cells after 72 hrs by MTT assay; type: functional, cell-based; settings: HT-29, 72 h
KB = assay: Antiproliferative activity against human KB cells after 72 hrs by MTT assay; type: functional, cell-based
[2] = Antiproliferative activity against human L78 cells after 72 hrs by MTT assay; type: functional, cell-based; settings: L78, 72 h
MCF7 = assay: Antiproliferative activity against human MCF7 cells after 72 hrs by MTT assay; type: functional, cell-based; settings: MCF7, 72 h
MOLT-4 = assay: Antiproliferative activity against human MOLT4 cells after 72 hrs by MTT assay; type: functional, cell-based; settings: MOLT-4, 72 h
OS-RC-2 = assay: Antiproliferative activity against human OS-RC2 cells after 72 hrs by MTT assay; type: functional, cell-based; settings: OS-RC-2, 72 h
SGC-7901 = assay: Antiproliferative activity against human SGC7901 cells after 72 hrs by MTT assay; type: functional, cell-based; settings: SGC-7901, 72 h
U-251 = assay: Antiproliferative activity against human U251 cells after 72 hrs by MTT assay; type: functional, cell-based; settings: U-251, 72 h
DU-145 [3] = assay: Induction of apoptosis in human DU145 cells at 5 uM assessed as live cell level after 72 hrs by AnnexinV conjugated 7- AAD staining by flow cytometry; type: functional
In short: (§1)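 Du145 cells were treated for 72 h and stained with Annexin V conjugate plus 7-AAD. Flow cytometry read PS externalization and membrane integrity, scoring cells as live (double negative), early apoptotic, or late apoptotic/necrotic (double positive). Untreated cells served as the control.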

DU-145 [4] = assay: Induction of apoptosis in human DU145 cells at 5 uM assessed as early apoptosis level after 72 hrs by AnnexinV conjugated 7- AAD staining by flow cytometry; type: functional; in short: as §1
DU-145 [5] = assay: Induction of apoptosis in human DU145 cells at 5 uM assessed as late apoptosis/ necrotic cells level after 72 hrs by AnnexinV conjugated 7- AAD staining by flow cytometry; type: functional; in short: as §1
DU-145 [6] = assay: Induction of apoptosis in human DU145 cells at 5 uM assessed as dead cell level after 72 hrs by AnnexinV conjugated 7- AAD staining by flow cytometry; type: functional
In short: (§2)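 Du145 human prostate carcinoma cells exposed to compound for 72 h, then stained with Annexin V and 7-AAD and analysed by flow cytometry. Annexin V detects phosphatidylserine externalised to the outer membrane leaflet, and 7-AAD enters only membrane-compromised cells. Dead cells were those positive for both stains. Untreated cells served as control.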

DU-145 [7] = assay: Induction of apoptosis in human DU145 cells at 10 uM assessed as live cell level after 72 hrs by AnnexinV conjugated 7- AAD staining by flow cytometry; type: functional; in short: as §1
DU-145 [8] = assay: Induction of apoptosis in human DU145 cells at 10 uM assessed as early apoptosis level after 72 hrs by AnnexinV conjugated 7- AAD staining by flow cytometry; type: functional; in short: as §1
DU-145 [9] = assay: Induction of apoptosis in human DU145 cells at 10 uM assessed as late apoptosis/ necrotic cells level after 72 hrs by AnnexinV conjugated 7- AAD staining by flow cytometry; type: functional; in short: as §1
DU-145 [10] = assay: Induction of apoptosis in human DU145 cells at 10 uM assessed as dead cell level after 72 hrs by AnnexinV conjugated 7- AAD staining by flow cytometry; type: functional; in short: as §2

SMILES: Cc1ccccc1C1CCN(C2=CC(=O)c3cccc(O)c3C2=O)CC1
IC50 (DU-145 [1]): 2.5 µM | IC50 (IMR-90): > 50 µM | IC50 (A549): 5.2 µM | IC50 (HeLa): 9.7 µM | IC50 (HepG2): 16.6 µM | IC50 (HT-1080): > 50 µM | IC50 (HT-29): 6.7 µM | IC50 (KB): 4.4 µM | IC50 [2]: 4.4 µM | IC50 (MCF7): 8.9 µM | IC50 (MOLT-4): > 50 µM | IC50 (OS-RC-2): 3.2 µM | IC50 (SGC-7901): 3.9 µM | IC50 (U-251): 30.4 µM | Activity (DU-145 [3]): 51.4% | Activity (DU-145 [4]): 10.31% | Activity (DU-145 [5]): 34.39% | Activity (DU-145 [6]): 3.9% | Activity (DU-145 [7]): 0.96% | Activity (DU-145 [8]): 14.31% | Activity (DU-145 [9]): 84.32% | Activity (DU-145 [10]): 0.42%

SMILES: O=C1C=C(N2CCC(c3ccc(Cl)cc3)CC2)C(=O)c2c(O)cccc21
IC50 (DU-145 [1]): 2.6 µM | IC50 (IMR-90): > 50 µM | IC50 (A549): 17.2 µM | IC50 (HeLa): 18.2 µM | IC50 (HepG2): 5.4 µM | IC50 (HT-1080): 22.4 µM | IC50 (HT-29): 6.9 µM | IC50 (KB): 14 µM | IC50 [2]: 40.6 µM | IC50 (MCF7): 20.5 µM | IC50 (MOLT-4): > 50 µM | IC50 (OS-RC-2): 5.2 µM | IC50 (SGC-7901): > 50 µM | IC50 (U-251): 6.1 µM | Activity (DU-145 [3]): 52.14% | Activity (DU-145 [4]): 7.22% | Activity (DU-145 [5]): 35.95% | Activity (DU-145 [6]): 4.69% | Activity (DU-145 [7]): 1.95% | Activity (DU-145 [8]): 8.88% | Activity (DU-145 [9]): 87.96% | Activity (DU-145 [10]): 1.21%

SMILES: Cc1ccccc1C1CCN(C2=CC(=O)c3ccccc3C2=O)CC1
IC50 (DU-145 [1]): 6.1 µM

SMILES: O=C1C=C(N2CCC(c3ccccc3)CC2)C(=O)c2c(O)cccc21
IC50 (DU-145 [1]): 3 µM | IC50 (IMR-90): > 50 µM | IC50 (A549): > 50 µM | IC50 (HeLa): 8.6 µM | IC50 (HepG2): 9.7 µM | IC50 (HT-1080): 11.1 µM | IC50 (HT-29): 5.4 µM | IC50 (KB): 2.2 µM | IC50 [2]: 13.4 µM | IC50 (MCF7): 8.8 µM | IC50 (MOLT-4): 2.7 µM | IC50 (OS-RC-2): 0.7 µM | IC50 (SGC-7901): 11.1 µM | IC50 (U-251): 10.8 µM | Activity (DU-145 [3]): 53.01% | Activity (DU-145 [4]): 3.87% | Activity (DU-145 [5]): 37.56% | Activity (DU-145 [6]): 5.57% | Activity (DU-145 [7]): 50.85% | Activity (DU-145 [8]): 3.17% | Activity (DU-145 [9]): 38.3% | Activity (DU-145 [10]): 7.68%

SMILES: COc1ccc(N2CCN(C3=CC(=O)c4ccccc4C3=O)CC2)cc1OC
IC50 (DU-145 [1]): 17.8 µM

SMILES: COc1cc(OC)cc(N2CCN(C3=CC(=O)c4ccccc4C3=O)CC2)c1
IC50 (DU-145 [1]): 14.9 µM

SMILES: COc1cc(N2CCN(C3=CC(=O)c4ccccc4C3=O)CC2)cc(OC)c1OC
IC50 (DU-145 [1]): 11.6 µM

SMILES: O=C1C=C(N2CCN(c3ccccc3Cl)CC2)C(=O)c2ccccc21
IC50 (DU-145 [1]): 2.9 µM | IC50 (IMR-90): > 50 µM | IC50 (A549): 10.3 µM | IC50 (HeLa): 11.3 µM | IC50 (HepG2): 11.1 µM | IC50 (HT-1080): 15.4 µM | IC50 (HT-29): 18.9 µM | IC50 (KB): 3.7 µM | IC50 [2]: 28.8 µM | IC50 (MCF7): 10.3 µM | IC50 (MOLT-4): > 50 µM | IC50 (OS-RC-2): 8.9 µM | IC50 (SGC-7901): 41.8 µM | IC50 (U-251): 30.8 µM | Activity (DU-145 [3]): 91.36% | Activity (DU-145 [4]): 1.01% | Activity (DU-145 [5]): 3.65% | Activity (DU-145 [6]): 3.99% | Activity (DU-145 [7]): 85.3% | Activity (DU-145 [8]): 1.89% | Activity (DU-145 [9]): 9.71% | Activity (DU-145 [10]): 3.1%

SMILES: O=C1C=C(N2CCN(c3ccc(F)cc3)CC2)C(=O)c2c(O)cccc21
IC50 (DU-145 [1]): 8.4 µM

SMILES: O=C1C(O)=C([C@H]2CC[C@H](c3ccc(Cl)cc3)CC2)C(=O)c2ccccc21 [ATOVAQUONE]
IC50 (DU-145 [1]): 29.3 µM

SMILES: O=C1C=C(N2CCN(c3ccc(F)c(Cl)c3)CC2)C(=O)c2ccccc21
IC50 (DU-145 [1]): 32.2 µM

SMILES: COc1cccc2c1C(=O)c1c(O)c3c(c(O)c1C2=O)C[C@@](O)(C(=O)CO)C[C@@H]3O[C@H]1C[C@H](N)[C@H](O)[C@H](C)O1 [DOXORUBICIN]
IC50 (IMR-90): 1 µM | IC50 (HT-1080): 0.1 µM | IC50 (HT-29): 1.3 µM | IC50 [2]: 2.4 µM | IC50 (MOLT-4): 0.002 µM | IC50 (OS-RC-2): 5.4 µM | IC50 (SGC-7901): 0.9 µM | IC50 (U-251): 0.6 µM

SMILES: O=C1C=C(N2CCN(c3ccccc3Cl)CC2)C(=O)c2c(O)cccc21
IC50 (DU-145 [1]): 2.3 µM | IC50 (IMR-90): 16.9 µM | IC50 (A549): 4.5 µM | IC50 (HeLa): 7.2 µM | IC50 (HepG2): 7.7 µM | IC50 (HT-1080): 5.8 µM | IC50 (HT-29): 1.4 µM | IC50 (KB): 4.4 µM | IC50 [2]: 5.2 µM | IC50 (MCF7): 23.8 µM | IC50 (MOLT-4): 27.6 µM | IC50 (OS-RC-2): 2.5 µM | IC50 (SGC-7901): 8.2 µM | IC50 (U-251): 8 µM

SMILES: O=C1C=C(N2CCC(c3ccc(Cl)cc3)CC2)C(=O)c2ccccc21
IC50 (DU-145 [1]): 7.3 µM

SMILES: O=C1C=C(N2CCC(c3ccccc3)CC2)C(=O)c2ccccc21
IC50 (DU-145 [1]): 6 µM

SMILES: O=C1C(N2CCN(c3ccc(F)cc3)CC2)=CC(=O)c2c(O)cccc21
IC50 (DU-145 [1]): 22.4 µM

Second part, the compound after the results:

IC50 (DU-145 [1]): 9.9 µM
SMILES: O=C1C=C(N2CCN(c3ccccc3)CC2)C(=O)c2ccccc21

IC50 (DU-145 [1]): 8.3 µM
SMILES: O=C1C=C(N2CCN(c3cccc(Cl)c3)CC2)C(=O)c2ccccc21

IC50 (DU-145 [1]): 5.7 µM
SMILES: Cc1ccccc1N1CCN(C2=CC(=O)c3ccccc3C2=O)CC1

IC50 (DU-145 [1]): > 50 µM
SMILES: O=C1C=C(N2CCN(c3ccc(Br)cc3)CC2)C(=O)c2ccccc21

IC50 (DU-145 [1]): 11.7 µM
SMILES: O=C1C=C(N2CCN(c3ccc(F)cc3)CC2)C(=O)c2ccccc21

IC50 (DU-145 [1]): 46.1 µM
SMILES: COc1ccc(N2CCN(C3=CC(=O)c4ccccc4C3=O)CC2)cc1

IC50 (DU-145 [1]): 15 µM
SMILES: COc1cccc(N2CCN(C3=CC(=O)c4ccccc4C3=O)CC2)c1

IC50 (DU-145 [1]): 7.4 µM
SMILES: Cc1cccc(N2CCN(C3=CC(=O)c4ccccc4C3=O)CC2)c1

IC50 (DU-145 [1]): 8.2 µM
SMILES: Cc1ccc(N2CCN(C3=CC(=O)c4ccccc4C3=O)CC2)cc1

IC50 (DU-145 [1]): 15.2 µM
SMILES: O=C1C(N2CCN(c3ccccc3)CC2)=CC(=O)c2c(O)cccc21

IC50 (DU-145 [1]): 29.5 µM
SMILES: O=C1C=C(N2CCN(c3ccc(Cl)cc3)CC2)C(=O)c2ccccc21

IC50 (DU-145 [1]): 8 µM
SMILES: COc1ccccc1N1CCN(C2=CC(=O)c3ccccc3C2=O)CC1
